Data: ChEMBL document CHEMBL4689842, “EUbOPEN Chemogenomics Library wave 1” (2021)

Test system: U2OS
Assay: Multiplex assay against U2OS
Format: toxicity, cell-based
Settings: human
Procedure, shortened: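 Hoechst33342, BioTracker Green Microtubule Cytoskeleton Dye, MitoTracker Red and Annexin V Alexa Fluor 680 were added to live cells at seeding, and imaging on a CQ1 microscope at 37°C and 5% CO2 followed compound addition. Gating by CellPathfinder machine learning separated cells into Hoechst high-intensity objects or normal cells, then normal cells into healthy, pyknosed or fragmented nuclei, then pyknosed cells into mitotic or apoptotic. Per cents of healthy-nucleus cells are reported for the tubulin, mitochondrial-mass and membrane-permeability phenotypes.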

[1] = 12 h, 1 µM, compound concentration 1 uM, replicate 1
[2] = 12 h, 1 µM, compound concentration 1 uM, replicate 2
[3] = 12 h, 10 µM, compound concentration 10 uM, replicate 1
[4] = 12 h, 10 µM, compound concentration 10 uM, replicate 2
[5] = 24 h, 1 µM, compound concentration 1 uM, replicate 1
[6] = 24 h, 1 µM, compound concentration 1 uM, replicate 2
[7] = 24 h, 10 µM, compound concentration 10 uM, replicate 1
[8] = 24 h, 10 µM, compound concentration 10 uM, replicate 2
[9] = 48 h, 1 µM, compound concentration 1 uM, replicate 1
[10] = 48 h, 1 µM, compound concentration 1 uM, replicate 2
[11] = 48 h, 10 µM, compound concentration 10 uM, replicate 1
[12] = 48 h, 10 µM, compound concentration 10 uM, replicate 2

Q: What does the source list for `CCc1nn(CCCN2CCN(c3cccc(Cl)c3)CC2)c(=O)n1CCOc1ccccc1.Cl` [NEFAZODONE HYDROCHLORIDE]?
A: Population Apoptotic (%) [1]: 42%; Population Fragmented Nuclei (%) [1]: 11%; Population Healthy Nuclei (%) [1]: 67%; Population Hoechst High Intensity Objects (%) [1]: 9%; Population Membrane Permeable-Phenotype (%) [1]: 1%; Population Mitochondria Different-Phenotype (%) [1]: 27%; Population Mitotic Cells (%) [1]: 57%; Population Normal (%) [1]: 90%; Population Pyknosed Nuclei (%) [1]: 20%; Population Tubulin-Different-Phenotype (%) [1]: 28%; Population Apoptotic (%) [2]: 0%; Population Fragmented Nuclei (%) [2]: 8%; Population Healthy Nuclei (%) [2]: 89%; Population Hoechst High Intensity Objects (%) [2]: 6%; Population Membrane Permeable-Phenotype (%) [2]: 3%; Population Mitochondria Different-Phenotype (%) [2]: 9%; Population Mitotic Cells (%) [2]: 100%; Population Normal (%) [2]: 93%; Population Pyknosed Nuclei (%) [2]: 1%; Population Tubulin-Different-Phenotype (%) [2]: 29%; Total Cell Count [2]: 68; Population Apoptotic (%) [3]: 71%; Population Fragmented Nuclei (%) [3]: 13%; Population Healthy Nuclei (%) [3]: 55%; Population Hoechst High Intensity Objects (%) [3]: 5%; Population Membrane Permeable-Phenotype (%) [3]: 56%; Population Mitochondria Different-Phenotype (%) [3]: 100%; Population Mitotic Cells (%) [3]: 28%; Population Normal (%) [3]: 94%; Population Pyknosed Nuclei (%) [3]: 31%; Population Tubulin-Different-Phenotype (%) [3]: 100%; Total Cell Count [3]: 150; Population Apoptotic (%) [4]: 69%; Population Fragmented Nuclei (%) [4]: 9%; Population Healthy Nuclei (%) [4]: 69%; Population Hoechst High Intensity Objects (%) [4]: 3%; Population Membrane Permeable-Phenotype (%) [4]: 60%; Population Mitochondria Different-Phenotype (%) [4]: 97%; Population Mitotic Cells (%) [4]: 30%; Population Normal (%) [4]: 96%; Population Pyknosed Nuclei (%) [4]: 20%; Population Tubulin-Different-Phenotype (%) [4]: 97%; Total Cell Count [4]: 61; Population Apoptotic (%) [5]: 32%; Population Fragmented Nuclei (%) [5]: 10%; Population Healthy Nuclei (%) [5]: 73%; Population Hoechst High Intensity Objects (%) [5]: 6%; Population Membrane Permeable-Phenotype (%) [5]: 3%; Population Mitochondria Different-Phenotype (%) [5]: 21%; Population Mitotic Cells (%) [5]: 68%; Population Normal (%) [5]: 93%; Population Pyknosed Nuclei (%) [5]: 15%; Population Tubulin-Different-Phenotype (%) [5]: 22%; Population Apoptotic (%) [6]: 50%; Population Fragmented Nuclei (%) [6]: 8%; Population Healthy Nuclei (%) [6]: 85%; Population Hoechst High Intensity Objects (%) [6]: 2%; Population Membrane Permeable-Phenotype (%) [6]: 1%; Population Mitochondria Different-Phenotype (%) [6]: 15%; Population Mitotic Cells (%) [6]: 50%; Population Normal (%) [6]: 97%; Population Pyknosed Nuclei (%) [6]: 5%; Population Tubulin-Different-Phenotype (%) [6]: 33%; Total Cell Count [6]: 71; Population Apoptotic (%) [7]: 82%; Population Fragmented Nuclei (%) [7]: 17%; Population Healthy Nuclei (%) [7]: 49%; Population Hoechst High Intensity Objects (%) [7]: 7%; Population Membrane Permeable-Phenotype (%) [7]: 72%; Population Mitochondria Different-Phenotype (%) [7]: 98%; Population Mitotic Cells (%) [7]: 17%; Population Normal (%) [7]: 92%; Population Pyknosed Nuclei (%) [7]: 33%; Population Tubulin-Different-Phenotype (%) [7]: 100%; Total Cell Count [7]: 172; Population Apoptotic (%) [8]: 80%; Population Fragmented Nuclei (%) [8]: 22%; Population Healthy Nuclei (%) [8]: 56%; Population Hoechst High Intensity Objects (%) [8]: 1%; Population Membrane Permeable-Phenotype (%) [8]: 80%; Population Mitochondria Different-Phenotype (%) [8]: 100%; Population Mitotic Cells (%) [8]: 20%; Population Normal (%) [8]: 98%; Population Pyknosed Nuclei (%) [8]: 20%; Total Cell Count [8]: 72; Population Apoptotic (%) [9]: 46%; Population Fragmented Nuclei (%) [9]: 9%; Population Healthy Nuclei (%) [9]: 73%; Population Hoechst High Intensity Objects (%) [9]: 5%; Population Membrane Permeable-Phenotype (%) [9]: 3%; Population Mitochondria Different-Phenotype (%) [9]: 15%; Population Mitotic Cells (%) [9]: 53%; Population Normal (%) [9]: 94%; Population Pyknosed Nuclei (%) [9]: 16%; Population Tubulin-Different-Phenotype (%) [9]: 14%; Population Apoptotic (%) [10]: 16%; Population Fragmented Nuclei (%) [10]: 5%; Population Healthy Nuclei (%) [10]: 88%; Population Hoechst High Intensity Objects (%) [10]: 1%; Population Membrane Permeable-Phenotype (%) [10]: 2%; Population Mitochondria Different-Phenotype (%) [10]: 18%; Population Mitotic Cells (%) [10]: 83%; Population Normal (%) [10]: 98%; Population Pyknosed Nuclei (%) [10]: 5%; Population Tubulin-Different-Phenotype (%) [10]: 46%; Total Cell Count [10]: 67; Population Apoptotic (%) [11]: 82%; Population Fragmented Nuclei (%) [11]: 24%; Population Healthy Nuclei (%) [11]: 41%; Population Membrane Permeable-Phenotype (%) [11]: 83%; Population Mitochondria Different-Phenotype (%) [11]: 97%; Population Mitotic Cells (%) [11]: 17%; Population Pyknosed Nuclei (%) [11]: 34%; Total Cell Count [11]: 246; Population Apoptotic (%) [12]: 66%; Population Fragmented Nuclei (%) [12]: 14%; Population Healthy Nuclei (%) [12]: 43%; Population Hoechst High Intensity Objects (%) [12]: 8%; Population Membrane Permeable-Phenotype (%) [12]: 85%; Population Mitochondria Different-Phenotype (%) [12]: 100%; Population Mitotic Cells (%) [12]: 33%; Population Normal (%) [12]: 91%; Population Pyknosed Nuclei (%) [12]: 42%; Population Tubulin-Different-Phenotype (%) [12]: 100%; Total Cell Count [12]: 110
